Tests used:
[1] = biological target: T1, Cholecystokinin receptor type A (Cavia porcellus) (UniProt Q63931)
T1 sequence (whole entry): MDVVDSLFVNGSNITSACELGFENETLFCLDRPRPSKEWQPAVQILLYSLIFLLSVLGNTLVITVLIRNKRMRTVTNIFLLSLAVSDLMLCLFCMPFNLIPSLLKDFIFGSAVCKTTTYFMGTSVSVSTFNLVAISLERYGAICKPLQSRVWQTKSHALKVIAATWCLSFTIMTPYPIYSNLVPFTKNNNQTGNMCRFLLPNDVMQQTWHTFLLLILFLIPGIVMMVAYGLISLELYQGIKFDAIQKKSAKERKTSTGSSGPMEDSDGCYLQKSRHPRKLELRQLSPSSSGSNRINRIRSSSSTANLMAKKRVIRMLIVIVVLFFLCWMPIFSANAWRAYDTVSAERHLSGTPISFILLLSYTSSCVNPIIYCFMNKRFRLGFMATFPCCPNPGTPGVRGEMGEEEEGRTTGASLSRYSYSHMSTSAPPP

[2] = biological target: T1, Cholecystokinin receptor type A (Cavia porcellus); details: Gall bladder
[3] = biological target: T2, Gastrin/cholecystokinin type B receptor (Homo sapiens) (UniProt P32239); details: Cavia porcellus
T2 sequence (whole entry): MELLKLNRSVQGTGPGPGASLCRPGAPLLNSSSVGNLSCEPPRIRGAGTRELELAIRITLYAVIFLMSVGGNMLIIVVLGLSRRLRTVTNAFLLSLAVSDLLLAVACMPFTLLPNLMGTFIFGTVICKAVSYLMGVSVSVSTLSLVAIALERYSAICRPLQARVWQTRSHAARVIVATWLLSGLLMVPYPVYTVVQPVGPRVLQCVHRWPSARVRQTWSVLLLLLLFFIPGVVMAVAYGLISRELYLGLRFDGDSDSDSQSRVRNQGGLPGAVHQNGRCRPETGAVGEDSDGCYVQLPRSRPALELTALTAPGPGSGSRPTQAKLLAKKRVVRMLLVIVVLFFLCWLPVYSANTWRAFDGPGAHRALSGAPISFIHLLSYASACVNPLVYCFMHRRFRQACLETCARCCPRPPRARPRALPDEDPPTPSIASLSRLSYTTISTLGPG

[4] = biological target: T3, Cholecystokinin receptor type A (Rattus norvegicus, UniProt P30551); assay: Inhibition by displacing [3H]CCK-8S against Cholecystokinin type A receptor of rat pancreatic membranes
T3 sequence (P30551 whole entry): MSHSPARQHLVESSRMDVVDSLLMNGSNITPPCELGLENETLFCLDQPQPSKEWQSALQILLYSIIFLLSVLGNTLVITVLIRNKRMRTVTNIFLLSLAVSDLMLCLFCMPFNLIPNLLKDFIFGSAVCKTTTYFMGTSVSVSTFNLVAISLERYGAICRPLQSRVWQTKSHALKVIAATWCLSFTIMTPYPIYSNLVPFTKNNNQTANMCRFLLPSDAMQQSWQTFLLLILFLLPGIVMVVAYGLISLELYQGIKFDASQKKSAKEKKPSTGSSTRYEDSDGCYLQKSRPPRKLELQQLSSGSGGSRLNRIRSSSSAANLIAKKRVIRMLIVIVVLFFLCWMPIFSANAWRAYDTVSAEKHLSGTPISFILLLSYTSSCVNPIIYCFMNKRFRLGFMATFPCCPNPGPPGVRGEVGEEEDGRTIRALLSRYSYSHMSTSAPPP

Rattus norvegicus [5] = organism: Rattus norvegicus; assay: pKB determined against pentagastrin-induced acid secretion in isolated rat gastric mucosa; assay type: functional
Outline: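 Isolated rat gastric mucosa used as a gastrin-receptor preparation; acid secretion stimulated with pentagastrin and antagonism expressed as pKB.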

Mus musculus [6] = assay: Anxiolytic effect in the mouse black / white box model, when administered intravenously; assay type: functional; details: iv
Outline: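 Naive mice were placed in an activity box with a brightly illuminated section, and the time they spent there was recorded. The effect was assessed over a dose series and reported as an ED50.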

Mus musculus [7] = assay: Anxiolytic effect in the mouse black / white box model, when administered orally (po); assay type: functional
Outline: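 Naive mice placed in an activity box with a brightly illuminated section. The read-out was the time the mice remained in the lit section. Dose-related effects were assessed, and an ED50 value was derived.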

[8] = biological target: T3, Cholecystokinin receptor type A; assay: In vitro inhibition of binding of [3H]pCCK-8 against Cholecystokinin type A receptor of rat pancreatic membranes; assay type: cell membranes, Membrane
Outline: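 Radioligand displacement of [3H]CCK-8S from membranes: rat pancreas for the CCK-A receptor and guinea-pig cerebral cortex for the CCK-B receptor, using slightly modified published methods. Values are means of n experiments.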

Rattus norvegicus [9] = assay: Anxiolytic effect in the rat social interaction test, when administered orally (po); assay type: functional
Rattus norvegicus [10] = assay: Anxiolytic effect in the rat social interaction test against FG 7142, when administered intraperitoneally; assay type: functional; details: ip
Cavia porcellus = organism: Cavia porcellus; assay: Selectivity factor between CCK-B and CCK-A receptors

In the case of `O=C(Nc1ccccc1)NC1C(=O)N(CC23C[C@H]4C[C@@H](C2)C[C@@H](C3)C4)c2ccccc2N(c2ccccc2)C1=O` (single isomer, unassigned; (+)) [listing 1 of 2 here], the pKB [1] is reported as 5.9, the pKB [2] is reported as 5.8 and the pKB [3] is reported as 8.9.
In the case of `Cc1cccc(NC(=O)N[C@@H]2N=C(c3ccccc3)c3ccccc3N(C)C2=O)c1` [L-365260], the Ki [4] is reported as 0.000148 µM.
In the case of `O=C(Nc1ccccc1)NC1C(=O)N(CC23C[C@H]4C[C@@H](C2)C[C@@H](C3)C4)c2ccccc2N(c2ccccc2)C1=O` (single isomer, unassigned; (+)) [listing 2 of 2 here], the pKB (Rattus norvegicus [5]) is reported as 7.4, the ED50 (Mus musculus [6]) is reported as 0.03 µg/kg and the ED50 (Mus musculus [7]) is reported as 0.05 µg/kg. For the same compound, the Ki [8] was 1.62 µM, the ED50 (Rattus norvegicus [9]) was 1.6 µg/kg and the Ki [4] was 1.48 µM. The ED50 (Rattus norvegicus [10]) was 10 µg/kg.
Work on `O=C(Nc1cccc(CO)c1)NC1C(=O)N(CC23C[C@H]4C[C@@H](C2)C[C@@H](C3)C4)c2ccccc2N(c2ccccc2)C1=O` (single isomer, unassigned; (+)) yielded a Ki [8] of 2.14 µM and a Ratio (Cavia porcellus) of 12000.
`O=C(Nc1cccc(C2N=NN=N2)c1)NC1C(=O)N(c2ccccc2)c2ccccc2N(C2[C@H]3C[C@@H]4C[C@@H](C[C@H]2C4)C3)C1=O` (stereo not given in full) was tested, and the Ki [8] was 0.0977 µM and the Ratio (Cavia porcellus) was 47.

Source: ChEMBL document CHEMBL1133671, “Synthesis and SAR of new 5-phenyl-3-ureido-1,5-benzodiazepines as cholecystokinin-B receptor antagonists” (J Med Chem, 2000)
